ChEMBL document CHEMBL4118253, “Expedient synthesis and biological evaluation of alkenyl acyclic nucleoside phosphonate prodrugs” (Bioorg Med Chem, 2018)

How the values were obtained:
Influenza B virus [1] = experiment: Antiviral activity against Influenza B virus infected in MDCK cells assessed as inhibition of virus-induced visual cytopathicity; type: functional, organism-based
Sindbis virus = experiment: Antiviral activity against Sindbis Virus infected in African green monkey Vero cells assessed as inhibition of virus-induced cytopathicity; type: functional, organism-based
[2] = system: Mammalian orthoreovirus 1; experiment: Antiviral activity against Reovirus-1 infected in human HeLa cells assessed as inhibition of virus-induced cytopathicity; type: functional, organism-based; conditions: Mammalian orthoreovirus 1, HeLa
[3] = Cytotoxicity against human HeLa cells assessed as alteration of cell morphology by microscopic analysis; type: cell-based
Human alphaherpesvirus 1 [4] = experiment: Antiviral activity against Herpes simplex virus 1 KOS infected in HEL cells assessed as inhibition of virus-induced cytopathicity; type: functional, organism-based; conditions: Human alphaherpesvirus 1, KOS
Influenza A virus [5] = experiment: Antiviral activity against Influenza A virus H1N1 infected in MDCK cells assessed as inhibition of virus-induced visual cytopathicity; type: functional, organism-based
[6] = system: Respiratory syncytial virus; experiment: Antiviral activity against Respiratory syncytial virus infected in human HeLa cells assessed as inhibition of virus-induced cytopathicity; type: functional, organism-based
Human alphaherpesvirus 3 [7] = experiment: Antiviral activity against thymidine kinase deficient Varicella-Zoster virus infected in HEL cells assessed as reduction in virus plaque formation; type: functional, organism-based; conditions: Human alphaherpesvirus 3, HEL
Human adenovirus 2 = experiment: Antiviral activity against Adenovirus 2 infected in HEL cells assessed as inhibition of virus-induced cytopathicity; type: functional, organism-based; conditions: Human mastadenovirus C
Influenza A virus H3N2 [8] = experiment: Antiviral activity against Influenza A virus H3N2 infected in MDCK cells assessed as inhibition of virus-induced cytopathicity by MTS assay; type: functional, organism-based
[9] = Cytotoxicity against MDCK cells assessed as alteration of cell morphology by microscopic analysis; type: cell-based, Canis lupus familiaris; conditions: dog
Human alphaherpesvirus 2 = experiment: Antiviral activity against Herpes simplex virus 2 G infected in HEL cells assessed as inhibition of virus-induced cytopathicity; type: functional, organism-based; conditions: Human alphaherpesvirus 2, strain G
Human betaherpesvirus 5 [10] = experiment: Antiviral activity against Human cytomegalovirus Davis infected in HEL cells assessed as inhibition of virus-induced cytopathicity; type: functional, organism-based; conditions: Human betaherpesvirus 5, Davis
Human alphaherpesvirus 3 [11] = experiment: Antiviral activity against thymidine kinase expressing Varicella-Zoster virus infected in HEL cells assessed as reduction in virus plaque formation; type: functional, organism-based; conditions: Human alphaherpesvirus 3, HEL
Human betaherpesvirus 5 [12] = experiment: Antiviral activity against Human cytomegalovirus AD169 infected in HEL cells assessed as inhibition of virus-induced cytopathicity; type: functional, organism-based; conditions: Human betaherpesvirus 5, AD169, HEL
Punta Toro virus = experiment: Antiviral activity against Punta Toro virus infected in African green monkey Vero cells assessed as inhibition of virus-induced cytopathicity; type: functional, organism-based
Human coronavirus 229E = experiment: Antiviral activity against Human coronavirus 229E infected in HEL cells assessed as inhibition of virus-induced cytopathicity; type: functional, organism-based
[13] = Cytotoxicity against African green monkey Vero cells assessed as alteration of cell morphology by microscopic analysis; type: cell-based; conditions: chlorocebus sabaeus
Method in brief: (§1)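 The value is the minimal cytotoxic concentration (MCC), the lowest concentration that causes a microscopically visible change in cell morphology. It was read in the same HEL or Vero cell cultures used for the antiviral tests.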

Human alphaherpesvirus 1 [14] = experiment: Antiviral activity against acyclovir-resistant thymidine kinase deficient Herpes simplex virus 1 KOS infected in HEL cells assessed as inhibition of virus-induced cytopathicity; type: functional, organism-based; conditions: Human alphaherpesvirus 1, KOS
Human respirovirus 3 = experiment: Antiviral activity against Parainfluenza virus 3 infected in human HeLa cells assessed as inhibition of virus-induced cytopathicity; type: functional, organism-based; conditions: Human respirovirus 3, HeLa
Coxsackievirus B4 = experiment: Antiviral activity against Coxsackie virus B4 infected in African green monkey Vero cells assessed as inhibition of virus-induced cytopathicity; type: functional, organism-based; conditions: Enterovirus B
Yellow fever virus = experiment: Antiviral activity against Yellow fever virus infected in African green monkey Vero cells assessed as inhibition of virus-induced cytopathicity; type: functional, organism-based
[15] = Cytotoxicity against HEL cells assessed as alteration of cell morphology by microscopic analysis; type: cell-based; conditions: human; method in brief: as §1
Influenza B virus [16] = experiment: Antiviral activity against Influenza B virus infected in MDCK cells assessed as inhibition of virus-induced cytopathicity by MTS assay; type: functional, organism-based
Vaccinia virus = experiment: Antiviral activity against Vaccinia virus infected in HEL cells assessed as inhibition of virus-induced cytopathicity; type: functional, organism-based; conditions: Orthopoxvirus vaccinia
Influenza A virus H3N2 [17] = experiment: Antiviral activity against Influenza A virus H3N2 infected in MDCK cells assessed as inhibition of virus-induced visual cytopathicity; type: functional, organism-based
Influenza A virus [18] = experiment: Antiviral activity against Influenza A virus H1N1 infected in MDCK cells assessed as inhibition of virus-induced cytopathicity by MTS assay; type: functional, organism-based
[19] = system: Vesicular stomatitis virus; experiment: Antiviral activity against Vesicular stomatitis virus infected in human HeLa cells assessed as inhibition of virus-induced cytopathicity; type: functional, organism-based

Row | SMILES | EC50 (Influenza B virus [1]) [µM] | EC50 (Sindbis virus) [µM] | EC50 [2] [µM] | MCC [3] [µM] | EC50 (Human alphaherpesvirus 1 [4]) [µM] | EC50 (Influenza A virus [5]) [µM] | EC50 [6] [µM] | EC50 (Human alphaherpesvirus 3 [7]) [µM] | EC50 (Human adenovirus 2) [µM] | EC50 (Influenza A virus H3N2 [8]) [µM] | MCC [9] [µM] | EC50 (Human alphaherpesvirus 2) [µM] | EC50 (Human betaherpesvirus 5 [10]) [µM] | EC50 (Human alphaherpesvirus 3 [11]) [µM] | EC50 (Human betaherpesvirus 5 [12]) [µM] | EC50 (Punta Toro virus) [µM] | EC50 (Human coronavirus 229E) [µM] | MCC [13] [µM] | EC50 (Human alphaherpesvirus 1 [14]) [µM] | EC50 (Human respirovirus 3) [µM] | other results
1 | C/C(=C\CP(=O)(N[C@@H](C)C(=O)OC(C)C)Oc1ccccc1)Cn1cc(C)c(=O)[nH]c1=O (stereo not given in full) | > 100 | > 100 | > 100 | ≥ 20 | > 100 | > 100 | > 100 | > 100 | > 100 | > 100 | > 100 | > 100 | > 100 | 76.5 | > 100 | > 100 | > 100 | ≥ 20 | > 100 | > 100 | EC50 (Coxsackievirus B4): > 100 µM; EC50 (Yellow fever virus): > 100 µM; MCC [15]: > 100 µM; EC50 (Influenza B virus [16]): > 100 µM; EC50 (Vaccinia virus): > 100 µM; EC50 (Influenza A virus H3N2 [17]): > 100 µM; EC50 (Influenza A virus [18]): > 100 µM; EC50 [19]: > 100 µM
2 | C/C(=C\CP(=O)(N[C@@H](C)C(=O)OC(C)C)Oc1cccc2ccccc12)Cn1ccc(=O)[nH]c1=O (stereo not given in full) | > 100 | > 100 | > 100 | > 100 | > 100 | > 100 | > 100 | > 100 | > 100 | > 100 | > 100 | > 100 | > 100 | 20 | > 100 | > 100 | > 100 | > 100 | > 100 | > 100 | EC50 (Coxsackievirus B4): > 100 µM; EC50 (Yellow fever virus): > 100 µM; MCC [15]: > 100 µM; EC50 (Influenza B virus [16]): > 100 µM; EC50 (Vaccinia virus): > 100 µM; EC50 (Influenza A virus H3N2 [17]): > 100 µM; EC50 (Influenza A virus [18]): > 100 µM; EC50 [19]: > 100 µM
3 | C/C(=C\CP(=O)(N[C@@H](C)C(=O)OC(C)C)Oc1cccc2c1CCCC2)Cn1ccc(=O)[nH]c1=O (stereo not given in full) | > 100 | > 100 | > 100 | > 100 | > 100 | > 100 | > 100 | 71.5 | > 100 | > 100 | > 100 | > 100 | > 100 | 29.9 | > 100 | > 100 | > 100 | > 100 | > 100 | > 100 | EC50 (Coxsackievirus B4): > 100 µM; EC50 (Yellow fever virus): > 100 µM; MCC [15]: > 100 µM; EC50 (Influenza B virus [16]): > 100 µM; EC50 (Vaccinia virus): > 100 µM; EC50 (Influenza A virus H3N2 [17]): > 100 µM; EC50 (Influenza A virus [18]): > 100 µM; EC50 [19]: > 100 µM
4 | C/C(=C\CP(=O)(N[C@@H](C)C(=O)OCc1ccccc1)Oc1ccccc1)Cn1ccc(=O)[nH]c1=O (stereo not given in full) | > 100 | > 100 | > 100 | > 100 | > 100 | > 100 | > 100 | > 100 | > 100 | > 100 | > 100 | > 100 | > 100 | > 100 | > 100 | > 100 | > 100 | > 100 | > 100 | > 100 | EC50 (Coxsackievirus B4): > 100 µM; EC50 (Yellow fever virus): > 100 µM; MCC [15]: > 100 µM; EC50 (Influenza B virus [16]): > 100 µM; EC50 (Vaccinia virus): > 100 µM; EC50 (Influenza A virus H3N2 [17]): > 100 µM; EC50 (Influenza A virus [18]): > 100 µM; EC50 [19]: > 100 µM
5 | C/C(=C\CP(=O)(N[C@@H](C)C(=O)OCc1ccccc1)Oc1cccc2c1CCCC2)Cn1ccc(=O)[nH]c1=O (stereo not given in full) | > 100 | > 100 | > 100 | ≥ 100 | > 100 | > 100 | > 100 | 52.5 | > 100 | > 100 | > 100 | > 100 | > 100 | 55.7 | > 100 | > 100 | > 100 | ≥ 100 | > 100 | > 100 | EC50 (Coxsackievirus B4): > 100 µM; EC50 (Yellow fever virus): > 100 µM; MCC [15]: > 100 µM; EC50 (Influenza B virus [16]): > 100 µM; EC50 (Vaccinia virus): > 100 µM; EC50 (Influenza A virus H3N2 [17]): > 100 µM; EC50 (Influenza A virus [18]): > 100 µM; EC50 [19]: > 100 µM
